Test results: ChEMBL document CHEMBL1165943, “Design and synthesis of new anticancer pyrimidines with multiple-kinase inhibitory effect” (Bioorg Med Chem, 2010)
Calls of active or inactive are those of the source. No cut-off for these calls is given here.

Tests used:
[1] = tested on: SNB-75; experiment: Cytotoxicity against human SNB75 cells assessed as cell growth at 10 uM after 48 hrs by sulforhodamine B assay; format: functional; conditions: SNB-75, 48 h, read-out: Activity
[2] = tested on: SK-OV-3; experiment: Cytotoxicity against human SKOV3 cells assessed as cell growth at 10 uM after 48 hrs by sulforhodamine B assay; format: functional; conditions: SK-OV-3, 48 h, read-out: Activity
[3] = tested on: HT-29; experiment: Growth inhibition of human HT-29 cells after 48 hrs by sulforhodamine B assay; format: functional, cell-based; conditions: HT-29, 48 h; for CC50: read-out: LC50 (the source's name)
Method in brief: (§1)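 Cells grown in RPMI 1640 with 5% FBS and 2 mM L-glutamine, seeded at 5,000–40,000 cells/well according to doubling time. After 24 h, time-zero plates are TCA-fixed. Five concentrations (10-fold or ½log dilutions, DMSO stocks) are applied for 48 h at 37 °C, 5% CO₂. Cells are TCA-fixed, SRB-stained and read at 515 nm. IC₅₀ is taken from [(Ti−Tz)/(C−Tz)]×100 = 50.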

[4] = tested on: SN12C; experiment: Cytotoxicity against human SN12C cells assessed as cell growth at 100 nM after 48 hrs by sulforhodamine B assay; format: functional; conditions: read-out: Activity
[5] = tested on: HCT-116; experiment: Cytotoxicity against human HCT116 cells assessed as cell growth at 10 uM after 48 hrs by sulforhodamine B assay; format: functional; conditions: HCT-116, 48 h, read-out: Activity
[6] = tested on: HOP-62; experiment: Cytotoxicity against human HOP62 cells assessed as cell growth at 10 uM after 48 hrs by sulforhodamine B assay; format: functional; conditions: HOP-62, 48 h, read-out: Activity
[7] = tested on: TK-10; experiment: Cytotoxicity against human TK10 cells assessed as cell growth at 0.01 uM after 48 hrs by sulforhodamine B assay; format: functional; conditions: TK-10, 48 h, read-out: Activity
[8] = tested on: SNB-75; experiment: Cytotoxicity against human SNB75 cells assessed as cell growth at 1 uM after 48 hrs by sulforhodamine B assay; format: functional; conditions: SNB-75, 48 h, read-out: Activity
[9] = tested on: NCI-H23; experiment: Cytotoxicity against human NCI-H23 cells assessed as cell growth at 0.01 uM after 48 hrs by sulforhodamine B assay; format: functional; conditions: NCI-H23, 48 h, read-out: Activity
[10] = tested on: RXF 393; experiment: Growth inhibition of human RXF393 cells after 48 hrs by sulforhodamine B assay; format: functional, cell-based; method in brief: as §1
[11] = tested on: IGROV-1; experiment: Cytotoxicity against human IGROV1 cells assessed as cell growth at 10 uM after 48 hrs by sulforhodamine B assay; format: functional; conditions: IGROV-1, 48 h, read-out: Activity
[12] = tested on: SK-MEL-2; experiment: Cytotoxicity against human SK-MEL-2 cells assessed as cell growth at 0.001 uM after 48 hrs by sulforhodamine B assay; format: functional; conditions: SK-MEL-2, 48 h, read-out: Activity
[13] = Growth inhibition of human Hs 578T cells after 48 hrs by sulforhodamine B assay; format: functional, cell-based; conditions: for CC50: read-out: LC50 (the source's name); method in brief: as §1
[14] = tested on: A498; experiment: Cytotoxicity against human A498 cells assessed as cell growth at 0.01 uM after 48 hrs by sulforhodamine B assay; format: functional; conditions: A498, 48 h, read-out: Activity
Method in brief: (§2)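 Cells grown in RPMI 1640 with 5% FBS and 2 mM L-glutamine, seeded at 5,000–40,000 cells/well by doubling time. Time-zero plates TCA-fixed after 24 h. Five concentrations (10-fold or half-log dilutions from DMSO stock) added; 48 h at 37 °C, 5% CO2. Cold TCA fixation (final 10%, 60 min, 4 °C), 0.4% SRB stain, dye solubilized in 10 mM trizma base, A515.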

[15] = tested on: DU-145; experiment: Cytotoxicity against human DU145 cells assessed as cell growth at 0.01 uM after 48 hrs by sulforhodamine B assay; format: functional; conditions: DU-145, 48 h, read-out: Activity
[16] = tested on: CAKI-1; experiment: Cytotoxicity against human Caki1 cells assessed as cell growth at 10 uM after 48 hrs by sulforhodamine B assay; format: functional; conditions: CAKI-1, 48 h, read-out: Activity; method in brief: as §2
[17] = tested on: IGROV-1; experiment: Cytotoxicity against human IGROV1 cells assessed as cell growth at 1 uM after 48 hrs by sulforhodamine B assay; format: functional; conditions: IGROV-1, 48 h, read-out: Activity
[18] = tested on: SF-295; experiment: Cytotoxicity against human SF295 cells assessed as cell growth at 0.001 uM after 48 hrs by sulforhodamine B assay; format: functional; conditions: SF-295, 48 h, read-out: Activity
[19] = tested on: M14; experiment: Growth inhibition of human M14 cells after 48 hrs by sulforhodamine B assay; format: functional, cell-based; conditions: for CC50: read-out: LC50 (the source's name); method in brief: as §1
[20] = tested on: NCI/ADR-RES; experiment: Cytotoxicity against human NCI/ADR-RES cells assessed as cell growth at 1 uM after 48 hrs by sulforhodamine B assay; format: functional; conditions: read-out: Activity
[21] = tested on: SNB-19; experiment: Cytotoxicity against human SNB19 cells assessed as cell growth at 0.01 uM after 48 hrs by sulforhodamine B assay; format: functional; conditions: SNB-19, 48 h, read-out: Activity
[22] = tested on: CAKI-1; experiment: Cytotoxicity against human Caki1 cells assessed as cell growth at 0.01 uM after 48 hrs by sulforhodamine B assay; format: functional; conditions: CAKI-1, 48 h, read-out: Activity; method in brief: as §2
[23] = tested on: OVCAR-8; experiment: Cytotoxicity against human OVCAR8 cells assessed as cell growth at 0.001 uM after 48 hrs by sulforhodamine B assay; format: functional; conditions: OVCAR-8, 48 h, read-out: Activity
[24] = tested on: COLO 205; experiment: Cytotoxicity against human COLO205 cells assessed as cell growth at 1 uM after 48 hrs by sulforhodamine B assay; format: functional; conditions: COLO 205, 48 h, read-out: Activity; method in brief: as §2
[25] = tested on: SF-295; experiment: Cytotoxicity against human SF295 cells assessed as cell growth at 0.01 uM after 48 hrs by sulforhodamine B assay; format: functional; conditions: SF-295, 48 h, read-out: Activity
[26] = tested on: SK-MEL-5; experiment: Cytotoxicity against human SK-MEL-5 cells assessed as cell growth at 1 uM after 48 hrs by sulforhodamine B assay; format: functional; conditions: SK-MEL-5, 48 h, read-out: Activity
[27] = Cytotoxicity against human Hs 578T cells assessed as cell growth at 100 nM after 48 hrs by sulforhodamine B assay; format: functional; conditions: read-out: Activity
[28] = tested on: SF-295; experiment: Cytotoxicity against human SF295 cells assessed as cell growth at 100 nM after 48 hrs by sulforhodamine B assay; format: functional; conditions: SF-295, 48 h, read-out: Activity
[29] = tested on: CAKI-1; experiment: Growth inhibition of human Caki1 cells after 48 hrs by sulforhodamine B assay; format: functional, cell-based; conditions: CAKI-1, 48 h
Method in brief: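 Five-dose SRB assay. Cells in RPMI 1640 with 5% FBS and 2 mM L-glutamine were seeded at 5,000–40,000 cells/well, with a TCA-fixed time-zero plate (Tz) taken at 24 h. Compound stocks were in DMSO, serially diluted 10-fold or ½-log to five concentrations, and incubated 48 h at 37 °C. Plates were stained with SRB and read at 515 nm. IC₅₀ was taken where [(Ti−Tz)/(C−Tz)]×100 = 50.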

[30] = tested on: M14; experiment: Cytotoxicity against human M14 cells assessed as cell growth at 100 nM after 48 hrs by sulforhodamine B assay; format: functional; conditions: M14, 48 h, read-out: Activity
[31] = tested on: HCT-116; experiment: Cytotoxicity against human HCT116 cells assessed as cell growth at 0.001 uM after 48 hrs by sulforhodamine B assay; format: functional; conditions: HCT-116, 48 h, read-out: Activity

## CC(=O)Nc1cccc(-c2ccc(-c3ccnc(NC(=O)Nc4cc(C(F)(F)F)cc(C(F)(F)F)c4)n3)cn2)c1.Cl
[1]
  growth at 10 µM: -57%
[2]
  growth at 10 µM: -63%
[3]
  GI50: 3 µM
  IC50: 3 µM
  TGI: 8.74 µM
  CC50: 57.6 µM
[4]
  growth at 0.1 µM: 86%
[5]
  growth at 10 µM: 100%
[6]
  growth at 10 µM: -36%
[7]
  growth at 0.01 µM: 102%
[8]
  growth at 1 µM: 54%
[9]
  growth at 0.01 µM: 92%
[10]
  LC50: inactive
  TGI: inactive
[10]; rxf 393
  IC50: Not Active
[11]
  growth at 10 µM: -21%
[12]
  growth at 0.001 µM: 95%
[13]
  GI50: 7.52 µM
  IC50: 7.52 µM
  TGI: > 100 µM
  CC50: > 100 µM
[14]
  growth at 0.01 µM: 92%
[15]
  growth at 0.01 µM: 95%
[16]
  growth at 10 µM: -36%
[17]
  growth at 1 µM: -2%
[18]
  growth at 0.001 µM: 98%
[19]; Homo sapiens, M14, 48 h
  GI50: 1.83 µM
  TGI: 3.76 µM
  CC50: 7.74 µM
[19]; Homo sapiens, M14, 48 h, read-out: IC50
  IC50: 1.83 µM
[20]
  growth at 1 µM: 17%
[21]
  growth at 0.01 µM: 96%
[22]
  growth at 0.01 µM: 104%
[23]
  growth at 0.001 µM: 102%
[24]
  growth at 1 µM: 52%
[25]
  growth at 0.01 µM: 94%
[26]
  growth at 1 µM: 100%
[27]
  growth at 0.1 µM: 97%
[28]
  growth at 0.1 µM: 57%
[29]
  GI50: 2.37 µM
  IC50: 2.37 µM
  LC50 (lethal concentration 50%): > 100 µM
  TGI: 8.34 µM
[30]
  growth at 0.1 µM: 92%
[31]
  growth at 0.001 µM: 92%

## CC(=O)c1ccccc1-c1ccc(-c2ccnc(NC(=O)Nc3cc(N4CCOCC4)cc(C(F)(F)F)c3)n2)cn1
[1]
  growth at 10 µM: -45%
[2]
  growth at 10 µM: 41%
[3]
  GI50: > 100 µM
  IC50: > 100 µM
  TGI: > 100 µM
  CC50: > 100 µM
[4]
  growth at 0.1 µM: 83%
[5]
  growth at 10 µM: 66%
[6]
  growth at 10 µM: 19%
[7]
  growth at 0.01 µM: 117%
[8]
  growth at 1 µM: 36%
[9]
  growth at 0.01 µM: 99%
[10]
  LC50: inactive
[10]; Homo sapiens, RXF 393, 48 h
  GI50: > 100 µM
  TGI: 3.5 µM
[10]; Homo sapiens, RXF 393, 48 h, read-out: IC50
  IC50: 1.27 µM
[11]
  growth at 10 µM: 41%
[12]
  growth at 0.001 µM: 102%
[13]
  GI50: > 100 µM
  IC50: 2.87 µM
  TGI: > 100 µM
  CC50: > 100 µM
[14]
  growth at 0.01 µM: 83%
[15]
  growth at 0.01 µM: 97%
[16]
  growth at 10 µM: 86%
[17]
  growth at 1 µM: 40%
[18]
  growth at 0.001 µM: 93%
[19]; Homo sapiens, M14, 48 h
  TGI: > 100 µM
  CC50: > 100 µM
[19]; m14
  IC50: Not Active
[20]
  growth at 1 µM: 50%
[21]
  growth at 0.01 µM: 98%
[22]
  growth at 0.01 µM: 92%
[23]
  growth at 0.001 µM: 92%
[24]
  growth at 1 µM: 106%
[25]
  growth at 0.01 µM: 90%
[26]
  growth at 1 µM: 33%
[27]
  growth at 0.1 µM: 77%
[28]
  growth at 0.1 µM: 88%
[29]
  GI50: 6.89 µM
  IC50: > 100 µM
  LC50 (lethal concentration 50%): > 100 µM
  TGI: > 100 µM
[30]
  growth at 0.1 µM: 77%
[31]
  growth at 0.001 µM: 95%
